Reference: ChEMBL document CHEMBL4196181, “Flabellipparicine, a Flabelliformide-Apparicine-Type Bisindole Alkaloid from Tabernaemontana divaricata” (J Nat Prod, 2018)
pIC50: −log10 of the molar value. Calls of active or inactive are those of the source. The calls are words filed in the database; no cut-off is given here.

How the values were obtained:
[1] = test system: A549; assay: Cytotoxicity against human A549 cells after 72 hrs by sulforhodamine B assay; assay type: functional, cell-based; conditions: for pIC50: A549, 72 h
In short: (§1)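 Antiproliferative test on MCF-7 human breast adenocarcinoma and A-549 human lung carcinoma cells. SN38 (7-ethyl-10-hydroxycamptothecin) served as positive control. IC50 is the concentration giving 50% inhibition of cell growth, calculated by a literature procedure.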

[2] = test system: MCF7; assay: Cytotoxicity against human MCF7 cells after 72 hrs by sulforhodamine B assay; assay type: functional, cell-based; conditions: for pIC50: MCF7, 72 h; in short: as §1

| SMILES | pIC50 [1] | pIC50 [2] | Activity [1] | Activity [2] |
| --- | --- | --- | --- | --- |
| CCc1c2c(nc3ccc(O)cc13)-c1cc3c(c(=O)n1C2)COC(=O)[C@]3(O)CC [7-ETHYL-10-HYDROXYCAMPTOTHECIN] | 6.70 | > 10.00 | – | – |
| C/C=C1/CN2CC[C@@H]1/C(=C\[C@@H]1C[C@@H]3/C(=C\C)CN(C)[C@H](Cc4c1[nH]c1ccccc41)[C@@H]3C(=O)OC)c1[nH]c3ccccc3c1C2 | 5.40 | 5.89 | – | – |
| CC[C@@H]1CN(C)[C@@H]2Cc3c([nH]c4ccccc34)[C@H](c3ccc4c(c3)N=C3[C@@H]5C[C@H]6C[C@H](CC)[C@@H]5N(CC[C@@]34O)C6)C[C@H]1[C@H]2C(=O)OC | < 5.00 | 5.89 | – | – |
| CC[C@H]1[C@@H]2CCN3CC[C@@]4(C(=C2C(=O)OC)Nc2ccccc24)[C@@H]13 | – | – | inactive | inactive |
| CC[C@@H]1CN(C)[C@@H]2Cc3c([nH]c4ccccc34)[C@H](c3ccc4c5c([nH]c4c3)[C@]3(C(=O)OC)C[C@H]4C[C@H](CC)[C@@H]3N(CC5)C4)C[C@H]1[C@H]2C(=O)OC | < 5.00 | 5.27 | – | – |
| CC[C@@H]1CN(C)[C@@H]2Cc3c([nH]c4ccccc34)[C@H](c3ccc4c5c([nH]c4c3)[C@]3(C(=O)OC)C[C@H]4C[C@H](CC)[C@@H]3N(CC5)[C@H]4CC(C)=O)C[C@H]1[C@H]2C(=O)OC | 5.92 | 5.89 | – | – |
| C=C1c2[nH]c3ccccc3c2CN2CC[C@H]1/C(=C\C)C2 | – | – | inactive | inactive |
| C/C=C1/C[N+]2(C)[C@@H]3Cc4c([nH]c5ccccc45)[C@]2(c2ccc4c5c([nH]c4c2)[C@@H]2C[C@H]4C[C@H](CC)[C@@H]2N(CC5)C4)C[C@H]1[C@H]3C(=O)OC | 5.49 | 5.89 | – | – |
| C/C=C1/CN2CC[C@@H]1[C@@]1(C[C@H]3C[C@@H]4/C(=C\Cc5c3n1c1ccccc51)C(=O)N(C)C[C@@H]4CC)c1[nH]c3ccccc3c1C2 | 5.12 | < 5.00 | – | – |
| CCC1C[C@@H]2C[C@@]3(C(=O)OC)C4=Nc5ccccc5[C@@]4(O)CCN([C@@H]13)[C@H]2CC(C)=O (stereo partly specified) | – | – | inactive | inactive |
| CC[C@H]1CN2CCc3cc(OC)c(OC)cc3[C@@H]2C[C@@H]1C[C@H]1NCCc2c1[nH]c1ccccc21 | 7.05 | 8.70 | – | – |
| C/C=C1/CN2CC[C@@H]1/C(=C\[C@@H]1C[C@@H]3[C@H](CC)CN(C)[C@H](Cc4c1[nH]c1ccccc41)[C@@H]3C(=O)OC)c1[nH]c3ccccc3c1C2 | 5.09 | 6.10 | – | – |
| C/C=C1/C[N+]2(C)[C@@H]3Cc4c([nH]c5ccccc45)[C@]2(c2ccc4c5c([nH]c4c2)[C@]2(C(=O)OC)C[C@H]4C[C@H](CC)[C@@H]2N(CC5)C4)C[C@H]1[C@H]3C(=O)OC | 5.92 | 5.14 | – | – |
